# p97 ATPase inh: human p97 ATPase inhibition | P55072 | recombinant p97 ATPase, Kinase-Glo ATP luminescence, 3 h | inhibition, % at 8 µM | 0.42% of 220,000 active | AID 1481; in the data active means inhibition above about 15%;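 further: 0% = DMSO vehicle and 100% = wells lacking enzyme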
# Target sequence (P55072 whole entry, looked up): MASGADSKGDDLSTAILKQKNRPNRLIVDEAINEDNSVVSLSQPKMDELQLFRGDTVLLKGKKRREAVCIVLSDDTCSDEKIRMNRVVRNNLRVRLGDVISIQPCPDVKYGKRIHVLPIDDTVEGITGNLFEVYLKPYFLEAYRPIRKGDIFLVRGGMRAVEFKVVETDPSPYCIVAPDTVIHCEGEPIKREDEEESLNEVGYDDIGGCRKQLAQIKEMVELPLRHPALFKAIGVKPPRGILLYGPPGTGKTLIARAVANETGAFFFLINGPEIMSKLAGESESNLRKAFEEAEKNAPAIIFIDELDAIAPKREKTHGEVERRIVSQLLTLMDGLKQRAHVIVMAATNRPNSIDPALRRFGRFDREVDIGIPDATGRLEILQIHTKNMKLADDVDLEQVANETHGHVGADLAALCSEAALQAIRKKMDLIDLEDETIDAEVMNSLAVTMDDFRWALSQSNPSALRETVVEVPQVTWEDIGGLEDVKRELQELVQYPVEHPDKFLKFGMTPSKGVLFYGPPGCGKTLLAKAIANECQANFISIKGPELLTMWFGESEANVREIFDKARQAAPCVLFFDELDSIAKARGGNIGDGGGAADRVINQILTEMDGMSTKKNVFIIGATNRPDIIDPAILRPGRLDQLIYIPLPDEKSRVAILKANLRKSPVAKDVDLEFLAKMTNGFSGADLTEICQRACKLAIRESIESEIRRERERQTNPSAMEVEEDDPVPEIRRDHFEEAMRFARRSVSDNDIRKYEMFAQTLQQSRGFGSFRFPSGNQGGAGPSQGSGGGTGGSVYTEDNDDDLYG
# NS3 helicase inh: inhibitors of Hepatitis C virus NS3 helicase | NS3 helicase DNA unwinding, Cy5 molecular beacon fluorescence | inhibition, % at 10.9 µM | 0.56% of 290,000 active;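 active means inhibition above the mean of all tested compounds plus 3 SD, set per campaign, cut at about 35% in these data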;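 further: 0% = DMSO wells and 100% = thioflavine S control wells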
#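 Test system: hepatitis C virus NS3 helicase domain fragment enzyme. Also added: annealed dual-labelled DNA beacon duplex, ATP-started. Timing: 60 min unwinding reaction at 25 °C after ATP addition. Technique: Cy5 fluorescence. Measure: % inhibition of unwinding.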
# XBP1 UPR activ: activators of adaptive arm of unfolded protein response (XBP1) | 0.33% of 330,000 active | CHO-XBP1 luciferase reporter, IRE1-XBP1 UPR activation, luminescence; percent of tunicamycin response, DMSO as zero | activation, % at 20 µM;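 active means versus positive control, 20 µM dose yields 30% or more activation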;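 further: 100% = tunicamycin at 10 µg/mL and 0% = DMSO only wells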
#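 Material: CHO-XBP1 cells stably carrying IRE1-XBP1-driven luciferase reporter | Medium: F12 with 10% serum | Compound dosing: 20 µM single concentration, DMSO 1% | Incubation: Overnight seeding at 37 °C, 6 h compound treatment at 37 °C | Detection: Steady-Glo luminescence read | Read-out basis: % activation of reporter signal versus tunicamycin and DMSO controls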
# CHOP inh: CHOP inhibition in unfolded protein response. CHO-K1 CHOP-promoter luciferase, tunicamycin-induced, 15-18 h. inhibition, % at 10 µM. 3.8% of 220,000 active. AID 2732;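 active means compounds that reduced the stress-induced luciferase reporter signal by more than about 70% of percent inhibition, limit read from the data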;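 further: 0% = tunicamycin plus vehicle and 100% = wells without tunicamycin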
# M18AAP inhibitor: blocks P. falciparum M18 aspartyl aminopeptidase; recombinant PfM18AAP, H-Glu-NHMec fluorogenic cleavage; inhibition, % at 7.35 µM; 1.2% of 290,000 active;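 active means inhibition above the campaign mean inhibition over all tested compounds plus 3 SD, cut at about 28% in these data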;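 further: 0% = plate median of test compound wells and 100% = 2 mM ZnCl2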
# CHOP UPR activ: apoptotic UPR (CHOP) activation. CHO-CHOP luciferase reporter, luminescence; percent of tunicamycin response over DMSO baseline. activation, % at 10 µM. 0.34% of 330,000 active;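 active means at 10 µM dose, activation of 40% or more, normalized to positive control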;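 further: 100% = tunicamycin at 10 µg/mL and 0% = DMSO alone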
#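 Assay system: CHO-CHOP cells, stable luciferase reporter of PERK-eIF2a-CHOP signalling / Buffer or medium: F12 plus 10% serum / Compound dosing: one dose, 10 µM in 0.5% DMSO / Times: 6 h compound treatment, 37 °C / Technique: luciferase luminescence / Read-out: % reporter activation, DMSO baseline versus tunicamycin full activation / Benchmarks: tunicamycin and DMSO controls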
# UPR XBP1 confirm: adaptive UPR (XBP1) activation, confirmed; 63% of 1,000 active; shares compounds with XBP1 UPR activ; AID 485299; CHO-XBP1 IRE1-XBP1 luciferase reporter, luminescence; activation, % at 20 µM;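 active means reporter signal at least 30% of the positive control's activation in two or more of four replicate wells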;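 further: plate controls were DMSO negative control for no effect and tunicamycin 10 µg/mL positive control for full effect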
# Active calls of the source: *; · = no result given. Shown are actives, neighbours in structure and some others; about 4.5% of the full set was active somewhere.
SMILES,p97 ATPase inh,NS3 helicase inh,XBP1 UPR activ,CHOP inh,M18AAP inhibitor,CHOP UPR activ,UPR XBP1 confirm
NS(=O)(=O)c1ccc(N=Nc2ccc(O)c3ncccc23)cc1,·,8,3,·,8,21,·
CCOC(=O)c1nnn2c1nc(Nc1cccc(C(F)(F)F)c1)c1ccccc12,4,-7,70*,13,-8,30,41*
Cc1ccc2c(=O)n3c(nc2c1)C(Cc1ccccc1)NC(=O)c1ccc(Cl)cc1-3 (centres undefined),·,·,0,·,·,1,·
NC(=O)Nc1ccc(C(=O)OCC(=O)N2CCCC2=O)cc1,·,·,-1,·,·,1,·
NS(=O)(=O)c1ccc(CCNC(=O)CCCNC(=O)c2ccc(Cl)cc2)cc1,·,-8,-3,·,0,2,·
O=C(Nc1cc(Oc2ccc(Cl)cc2)cc([N+](=O)[O-])c1)c1ccco1,3,3,1,50,-10,0,·
Cc1cc(NC(=O)CSc2nc3sc(C)c(C)c3c(=O)n2C2CCCC2)no1,-1,10,58*,87*,-14,4,54*
O=C(Cc1ccccc1)c1c[nH]c(C(=O)C(Cl)(Cl)Cl)c1,·,4,39*,·,11,7,49*
N#C/C(=C\c1c[nH]c2ccccc12)C(=O)c1ccc(O)c(O)c1,·,·,·,-1,·,·,·
O=C(CC(=O)c1ccccc1)Nc1ccc(Cl)cc1,·,-7,10,·,-6,6,·
CCC(C)c1ccc(OCc2ccc(C(=O)OC)o2)cc1 (centres undefined),4,2,1,-18,-2,4,·
COc1ccc2c(c1)c(=O)oc1cc3oc(C)c(C)c3cc12,2,2,·,21,-11,·,·
CCOc1cc(/C=N/N=C(/N)c2nonc2N)cc(Br)c1OCc1ccc(Cl)cc1,-1,2,70*,19,-9,2,142*
COc1ccc2c(c1)[nH]c1c(=O)n(/N=C/C3C(C)C=C(C)CC3C)c(=O)[nH]c12 (centres undefined),2,-10,56*,41,1,2,86*
COc1ccccc1/C=N\NC(=O)c1ccc(COc2ccc(C)c(C)c2)o1,·,·,41*,·,·,2,0
O=C(c1ccc2c(c1)[nH]c(=S)n1c3ccccc3nc21)N1CCN(c2cccc(Cl)c2)CC1,6,3,33*,51,9,1,54*
COc1ccc(-c2nn(-c3ccccc3)cc2C(=O)N/N=C/c2ccc([N+](=O)[O-])o2)cc1,1,13,38*,90*,-6,36,13
CNC(=O)c1ccc(-n2nc(C)cc2-c2ccccc2)cc1,3,1,44*,-3,-3,2,0
Cc1ccc(C(=O)Nc2cccc(S(=O)(=O)N3CCCC3)c2)o1,·,·,0,·,·,-1,·
COc1cccc(/C=N/NC(=O)CSc2cccc3cccnc23)c1,-4,-9,32*,4,4,27,22
Cc1c(Cc2ccccc2)c(=O)oc2cc(O)ccc12,6,-8,-1,36,3,-1,·
COc1ccc(C(=O)COC(=O)c2ccc3c(c2)OCCO3)c(OC)c1,·,·,0,·,·,1,·
O=C(Nc1ccc2oc(-c3ccccc3Cl)nc2c1)c1cncc(Br)c1,-6,2,32*,71*,-5,4,80*
CCc1ccc2[nH]c3nc(SCC(=O)NNC(=O)c4ccc(C(C)(C)C)cc4)nnc3c2c1,0,-1,60*,89*,4,2,42*
Cc1ccc(NC(=O)Cn2c(/C=C/c3ccccc3)nc3ccccc32)cc1C,-3,-13,51*,28,-11,27,35*
SMILES,p97 ATPase inh,NS3 helicase inh,XBP1 UPR activ,CHOP inh,M18AAP inhibitor,CHOP UPR activ,UPR XBP1 confirm
COc1ccc(-c2c(NC(=O)c3ccco3)oc3c(C)cccc3c2=O)cc1OC,·,-5,-2,·,-1,-3,·
CCN(C(=O)COC(=O)COc1ccccc1Cl)c1c(N)n(Cc2ccccc2)c(=O)[nH]c1=O,·,·,-1,·,·,-1,·
N#Cc1ccccc1/C=N/Nc1nc(-c2ccccc2)c2cc(Cl)ccc2n1,7,0,62*,89*,5,31,102*
COC(=O)c1ccc(/C=C/C(=O)c2ccc(OC)c(OC)c2)cc1,7,-9,-6,-29,10,1,·
CC1=CC(C)[C@H](/C=N/n2c(=O)[nH]c3c([nH]c4ccc(Br)cc43)c2=O)C(C)C1 (some centres undefined),4,32,80*,-8,3,30,100*
COc1ccc(N(CC(=O)NC2CCCCC2)C(=O)CCC(=O)Nc2nc(C)cs2)cc1OC,·,0,-7,·,-2,1,·
COc1ccc(-c2csc(NC(=S)NC(=O)/C=C/c3ccccc3)n2)cc1Br,7,-3,160*,-22,2,5,250*
O=C(COC(=O)/C=C/C(=O)OCC(=O)Nc1ccccc1F)Nc1ccccc1F,9,-9,-2,27,6,0,·
Cc1cc(C)cc(NC(=O)COC(=O)CCC2CCCC2)c1,·,·,0,·,·,1,·
COc1ccccc1CCNC(=O)C1CCN(c2nnc(C)c3c(C)n(-c4ccc(C)cc4)nc23)CC1,·,-84,114*,·,4,5,139*
CCOC(=O)c1nnc(-c2ccccc2)nc1Sc1ccccc1Cl,-8,-3,38*,53,-8,10,68*
COc1ccc2cc3c(N)nn(C(=O)C4CCC(C(C)(C)C)CC4)c3nc2c1 (centres undefined),6,-2,111*,67,-3,-3,37*
CC(C)c1ccc(C2C3=C(COC3=O)Nc3cc4c(cc32)OCO4)cc1 (centres undefined),3,-19,43*,-25,8,4,93*
Cc1nn(-c2ccccc2)c(Cl)c1/C=C1\N=C(c2ccccc2)OC1=O,1,-3,·,·,-1,·,·
Cc1cccc2c1Sc1ccc(Cl)cc1CC2N1CCNCC1 (centres undefined),·,·,31*,·,·,8,37*
CCOC(=O)CNC(=O)CCc1nnc2ccc(N3CCC(C)CC3)nn12,·,3,-4,·,-1,3,·
O=C(NCCCn1ccnc1)c1nn2c(C(F)(F)F)cc(-c3ccc(Br)cc3)nc2c1Cl,0,0,37*,43,-5,2,94*
O=C(O)COc1ccc(/C=N/n2c(COc3ccccc3)nc3ccccc3c2=O)cc1,3,-6,-4,-8,-2,3,·
N#C/C(=C\c1ccc(N2CCCC2)c([N+](=O)[O-])c1)c1nc2ccccc2[nH]1,-3,2,111*,67,-14,6,71*
